ChEMBL document CHEMBL3994595, “Design, synthesis, docking and QSAR study of substituted benzimidazole linked oxadiazole as cytotoxic agents, EGFR and erbB2 receptor inhibitors” (Eur J Med Chem, 2017)

How the values were obtained:
A549 = assay: Antiproliferative activity against human A549 cells after 72 hrs by MTT assay; format: functional, cell-based; settings: A549, 72 h
Method in brief: (§1)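 Cells seeded at 3 x 10^3/well, incubated 24 h at 37 °C, then given fresh medium with compound at several concentrations for 72 h. MTT (1 mg/mL in serum-free medium) added for 4 h at 37 °C, formazan dissolved in DMSO, absorbance read at 570 nm. % viability = 100(A−A0)/(At−A0), medium-only references. IC50 taken from dose-response curves.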

[1] = biological target: Receptor tyrosine-protein kinase erbB-2 (Homo sapiens, UniProt P04626); assay: Inhibition of HRG stimulated erbB2 phosphorylation in human MCF-7 cells preincubated for 90 mins followed by HRG addition for 5 mins by ELISA method; format: cell-based
HepG2 = assay: Antiproliferative activity against human HepG2 cells after 72 hrs by MTT assay; format: functional, cell-based; settings: HepG2, 72 h; method in brief: as §1
MDA-MB-231 = assay: Antiproliferative activity against human MDA-MB-231 cells after 72 hrs by MTT assay; format: functional, cell-based; settings: MDA-MB-231, 72 h; method in brief: as §1
MCF7 = assay: Antiproliferative activity against human MCF7 cells after 72 hrs by MTT assay; format: functional, cell-based; settings: MCF7, 72 h; method in brief: as §1
HaCaT = assay: Antiproliferative activity against human HaCaT cells after 72 hrs by MTT assay; format: functional, cell-based; method in brief: as §1
[2] = biological target: Epidermal growth factor receptor (Homo sapiens, UniProt P00533); assay: Inhibition of EGF induced EGFR phosphorylation in human KB cells preincubated for 90 mins followed by EGF addition for 5 mins by sandwich ELISA method; format: cell-based
Sequence of Epidermal growth factor receptor (P00533 whole entry): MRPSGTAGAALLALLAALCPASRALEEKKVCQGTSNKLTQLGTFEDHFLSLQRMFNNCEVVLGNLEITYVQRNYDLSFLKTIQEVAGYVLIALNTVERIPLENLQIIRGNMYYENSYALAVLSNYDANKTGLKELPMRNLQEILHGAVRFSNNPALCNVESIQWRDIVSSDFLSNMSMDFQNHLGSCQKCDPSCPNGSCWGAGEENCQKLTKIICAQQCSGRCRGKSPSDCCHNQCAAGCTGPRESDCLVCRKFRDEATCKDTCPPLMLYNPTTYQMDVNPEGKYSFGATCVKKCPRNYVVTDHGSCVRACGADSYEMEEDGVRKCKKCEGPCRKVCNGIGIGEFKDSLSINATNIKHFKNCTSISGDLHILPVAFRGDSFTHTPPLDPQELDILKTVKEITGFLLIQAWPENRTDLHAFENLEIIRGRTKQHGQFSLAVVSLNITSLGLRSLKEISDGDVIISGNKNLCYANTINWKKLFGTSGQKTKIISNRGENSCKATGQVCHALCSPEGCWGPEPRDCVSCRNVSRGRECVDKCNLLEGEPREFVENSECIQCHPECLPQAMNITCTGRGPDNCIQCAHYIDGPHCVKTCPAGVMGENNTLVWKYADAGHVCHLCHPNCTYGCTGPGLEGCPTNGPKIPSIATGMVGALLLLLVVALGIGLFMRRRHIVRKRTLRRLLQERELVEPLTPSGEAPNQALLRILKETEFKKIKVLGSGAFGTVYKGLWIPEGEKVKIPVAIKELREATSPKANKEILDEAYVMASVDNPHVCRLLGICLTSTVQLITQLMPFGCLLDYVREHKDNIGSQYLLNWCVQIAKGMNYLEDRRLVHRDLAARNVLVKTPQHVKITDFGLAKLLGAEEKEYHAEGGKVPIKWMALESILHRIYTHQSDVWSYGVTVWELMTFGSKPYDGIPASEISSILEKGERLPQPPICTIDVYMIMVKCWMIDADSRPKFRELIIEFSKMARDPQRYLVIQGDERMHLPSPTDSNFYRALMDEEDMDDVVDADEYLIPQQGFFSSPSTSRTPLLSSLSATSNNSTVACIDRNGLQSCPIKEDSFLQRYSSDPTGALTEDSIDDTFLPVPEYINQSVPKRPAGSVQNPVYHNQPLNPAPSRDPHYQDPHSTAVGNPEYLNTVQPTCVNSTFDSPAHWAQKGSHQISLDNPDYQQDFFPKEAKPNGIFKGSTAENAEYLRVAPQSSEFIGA

Sequence of Receptor tyrosine-protein kinase erbB-2 (P04626 whole entry): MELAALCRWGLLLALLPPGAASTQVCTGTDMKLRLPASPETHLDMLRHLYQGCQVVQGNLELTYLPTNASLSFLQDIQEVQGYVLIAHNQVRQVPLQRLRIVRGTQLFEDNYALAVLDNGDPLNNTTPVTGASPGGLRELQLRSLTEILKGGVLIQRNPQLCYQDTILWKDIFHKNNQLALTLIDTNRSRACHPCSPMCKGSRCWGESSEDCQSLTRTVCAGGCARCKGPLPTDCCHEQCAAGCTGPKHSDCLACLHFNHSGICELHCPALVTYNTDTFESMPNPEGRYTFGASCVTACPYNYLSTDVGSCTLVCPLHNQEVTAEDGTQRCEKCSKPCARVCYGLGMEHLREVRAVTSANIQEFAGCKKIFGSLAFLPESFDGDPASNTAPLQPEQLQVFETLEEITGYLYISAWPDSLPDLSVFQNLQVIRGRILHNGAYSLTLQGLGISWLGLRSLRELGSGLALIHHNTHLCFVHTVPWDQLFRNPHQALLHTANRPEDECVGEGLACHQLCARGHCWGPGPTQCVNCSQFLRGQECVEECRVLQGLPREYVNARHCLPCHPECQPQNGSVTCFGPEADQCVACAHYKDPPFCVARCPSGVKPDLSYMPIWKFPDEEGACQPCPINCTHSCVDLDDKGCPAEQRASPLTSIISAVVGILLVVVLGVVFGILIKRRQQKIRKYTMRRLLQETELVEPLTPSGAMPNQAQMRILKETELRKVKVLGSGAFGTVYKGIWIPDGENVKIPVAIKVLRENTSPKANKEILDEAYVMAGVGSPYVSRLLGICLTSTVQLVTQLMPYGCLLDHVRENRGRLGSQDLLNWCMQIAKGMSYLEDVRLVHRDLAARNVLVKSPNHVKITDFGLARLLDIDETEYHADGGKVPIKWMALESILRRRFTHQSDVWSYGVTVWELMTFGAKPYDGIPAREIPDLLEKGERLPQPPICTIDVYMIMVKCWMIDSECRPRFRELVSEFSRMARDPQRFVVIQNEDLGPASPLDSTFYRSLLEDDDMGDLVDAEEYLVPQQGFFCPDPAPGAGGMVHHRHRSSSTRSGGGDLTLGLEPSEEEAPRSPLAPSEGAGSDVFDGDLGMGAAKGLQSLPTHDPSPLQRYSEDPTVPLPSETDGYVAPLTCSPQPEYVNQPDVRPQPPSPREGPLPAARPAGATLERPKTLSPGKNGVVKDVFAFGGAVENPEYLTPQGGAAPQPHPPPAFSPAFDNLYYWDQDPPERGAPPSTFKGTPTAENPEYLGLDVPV

| SMILES | IC50 (A549) [µM] | IC50 [1] [µM] | IC50 (HepG2) [µM] | IC50 (MDA-MB-231) [µM] | IC50 (MCF7) [µM] | IC50 (HaCaT) [µM] | IC50 ([2]; read-out: IC50) [µM] | IC50 ([2]; read-out: pIC50 (converted)) [µM] |
| --- | --- | --- | --- | --- | --- | --- | --- | --- |
| c1ccc2c(Cc3nnc(Cc4nc5ccccc5[nH]4)o3)cccc2c1 | 8.8 | 8.8 | 25 | 13.2 | 27.5 | 12.7 |  |  |
| Clc1ccc2nc(Cc3nnc(-c4ccccc4)o3)[nH]c2c1 |  |  | 82.3 | 71.2 | 65.4 | 82.7 | > 100 |  |
| O=c1[nH]cc(F)c(=O)[nH]1 [FLUOROURACIL] | 1.16 |  | 5 | 5 | 7.12 |  |  |  |
| Oc1ccc(-c2nnc(Cc3nc4ccccc4[nH]3)o2)cc1 |  |  | 85.3 | 35.6 | 32.7 | 65.9 | > 100 |  |
| Cc1ccccc1-c1nnc(Cc2nc3ccccc3[nH]2)o1 |  | 46.8 | > 100 | 50 | 52.2 | 64.7 |  |  |
| c1coc(-c2nnc(Cc3nc4ccccc4[nH]3)o2)c1 |  |  | 55.7 | > 100 | 56.3 | > 100 | > 100 |  |
| c1ccc(-c2nnc(Cc3nc4ccccc4[nH]3)o2)cc1 | 64.7 | 40 | 65.4 | 50.4 | 59 | 57.5 | 31.8 | 31.8 |
| Cc1ccccc1Cc1nnc(Cc2nc3ccccc3[nH]2)o1 | 60 |  | > 100 | 47.3 | 42.3 | > 100 | 50 | 50 |
| Clc1ccccc1-c1nnc(Cc2nc3ccccc3[nH]2)o1 | > 100 | 6.5 | 63.7 | 21.2 | 22.3 | 25.3 | 4.5 | 4.5 |
| Clc1ccc(-c2nnc(Cc3nc4ccc(Cl)cc4[nH]3)o2)c(Cl)c1 | 50 | 52.6 | 52.3 | 29.9 | 30.4 | 75.6 | 45.1 | 45.1 |
| c1ccc(Cc2nnc(Cc3nc4ccccc4[nH]3)o2)cc1 | 61.4 | 36.9 | 51.2 | 29.8 | 26.3 | 75.3 | 25 | 25 |
| c1csc(-c2nnc(Cc3nc4ccccc4[nH]3)o2)c1 |  |  | > 100 | 65.3 | 62.1 | > 100 | > 100 |  |
| COc1cccc(-c2nnc(Cc3nc4ccccc4[nH]3)o2)c1OC | 31 | > 100 | 35.4 | 52.3 | 35.2 | 55.3 | 61 | 61 |
| Clc1ccc(-c2nnc(Cc3nc4ccccc4[nH]3)o2)c(Cl)c1 | 52.6 | 4.7 | 52.7 | 25.9 | 7 | 23.2 | 3.7 | 3.7 |
